The first assay concerns the target T1, Beta-secretase 1 (Homo sapiens, UniProt P56817). Description: Inhibition of human BACE1 expressed in recombinant baculovirus-infected insect cells using rhodamine conjugated APP-based EVNLDAEFK as substrate after 60 mins by FRET analysis. A digest of the protocol:
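FRET cleavage assay from a commercial BACE-1 kit, following supplier protocol. It used 3X BACE-1 enzyme (1U/ml) in 50mM sodium acetate buffer, pH 4.5. Test compounds were prepared as 10mM DMSO stocks and diluted with buffer. After 60 min incubation, fluorescence was read at 545 nm excitation.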
T1 sequence (P56817 whole entry): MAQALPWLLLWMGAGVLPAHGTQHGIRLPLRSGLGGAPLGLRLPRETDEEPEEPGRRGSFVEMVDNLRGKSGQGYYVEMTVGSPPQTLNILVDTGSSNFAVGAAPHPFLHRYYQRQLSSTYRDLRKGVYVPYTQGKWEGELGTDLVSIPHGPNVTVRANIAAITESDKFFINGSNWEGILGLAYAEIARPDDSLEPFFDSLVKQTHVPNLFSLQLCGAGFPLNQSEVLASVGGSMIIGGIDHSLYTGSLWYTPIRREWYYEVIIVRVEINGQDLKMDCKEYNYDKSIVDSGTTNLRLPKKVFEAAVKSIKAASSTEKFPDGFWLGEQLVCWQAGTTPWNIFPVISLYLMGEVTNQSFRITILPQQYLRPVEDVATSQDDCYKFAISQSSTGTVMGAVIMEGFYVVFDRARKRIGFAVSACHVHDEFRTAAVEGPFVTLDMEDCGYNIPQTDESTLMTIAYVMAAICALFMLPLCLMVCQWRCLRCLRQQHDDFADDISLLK
In the case of `CC(=O)Nc1ccc(S(=O)(=O)NCC(=O)Nc2ccc(C)cc2C)cc1`, the half-maximal inhibitory concentration (IC50) is 7.9 µM.

For the next assay, the target named is T1, Beta-secretase 1. Kind of assay: Inhibition of human BACE1 expressed in recombinant baculovirus-infected insect cells using rhodamine conjugated APP-based EVNLDAEFK as substrate at 10 uM after 60 mins by FRET analysis. Put shortly: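 Commercial BACE-1 FRET kit run per supplier protocol, with 3X BACE-1 enzyme (1U/ml) in 50mM sodium acetate buffer, pH 4.5. Compounds were made as 10mM DMSO stocks and diluted in buffer to a final 10µM. After 60 min incubation, fluorescence was read with excitation at 545 nm. Percent inhibition is given as mean ± S.D. of triplicate independent experiments.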
Consider `Cc1ccc(NC(=O)CNS(=O)(=O)c2ccccc2[N+](=O)[O-])c(C)c1`, for which the inhibition came out at 21.6%. Same read-out and setting: the figure for `O=C(CNS(=O)(=O)c1cccc([N+](=O)[O-])c1)Nc1ccccc1` is 42%; for `Cc1ccccc1S(=O)(=O)NCC(=O)Nc1ccccc1` it is 18.5%. The same measure, in the same setting: the figure for `CC(=O)Nc1ccc(S(=O)(=O)NCC(=O)Nc2ccccc2)cc1` is 28.9%. On the same count and under the same terms, the figure for `Cc1ccc(S(=O)(=O)NCC(=O)Nc2cccc(Cl)c2)cc1` is 31.8%; for `O=C(CNS(=O)(=O)c1ccc([N+](=O)[O-])cc1)Nc1ccccc1` it is 5.03%; for `CC(=O)Nc1ccc(S(=O)(=O)NCC(=O)Nc2ccc(C)cc2C)cc1` it is 61.9%. Regarding `O=C(CNS(=O)(=O)c1ccc([N+](=O)[O-])cc1)Nc1cccc(Cl)c1`, the inhibition amounted to 17%. On to `O=C(CNS(=O)(=O)c1cccc([N+](=O)[O-])c1)Nc1cccc(Cl)c1`, for which the inhibition came to 42.1%. The same measure, in the same setting: the figure for `O=C(CNS(=O)(=O)c1ccccc1)Nc1cccc(Cl)c1` is 4.83%; for `COc1ccc(S(=O)(=O)NCC(=O)Nc2ccc(Cl)cc2)cc1` it is 35.1%. For `Cc1ccc(NC(=O)CNS(=O)(=O)c2ccc(Cl)cc2)c(C)c1`, the inhibition was found to be 35.9%. As for `O=C(CNS(=O)(=O)c1ccc([N+](=O)[O-])cc1)Nc1ccc(Cl)cc1`, the inhibition was 9.89%. Same read-out and setting: the figure for `Cc1ccc(S(=O)(=O)NCC(=O)Nc2ccc(C)cc2C)cc1` is 35%. Still for that read-out and setting: the figure for `O=C(CNS(=O)(=O)c1cccc([N+](=O)[O-])c1)Nc1ccc(Cl)cc1` is 29.5%. Still for that read-out and setting: the figure for `Cc1ccc(NC(=O)CNS(=O)(=O)c2cccc([N+](=O)[O-])c2)c(C)c1` is 41%. `O=C(CNS(=O)(=O)c1ccccc1)Nc1ccc(Cl)cc1`: the inhibition turned out to be 5.09%. Still for that read-out and setting: the figure for `COc1ccc(S(=O)(=O)NCC(=O)Nc2cccc(Cl)c2)cc1` is 38.3%; for `O=C(CNS(=O)(=O)c1ccccc1[N+](=O)[O-])Nc1ccc(Cl)cc1` it is 18.5%; for `Cc1ccc(S(=O)(=O)NCC(=O)Nc2ccccc2)cc1` it is 21.9%. Regarding `COc1ccc(S(=O)(=O)NCC(=O)Nc2ccccc2)cc1`, the inhibition was 28.6%. Still for that read-out and setting: the figure for `Cc1ccc(NC(=O)CNS(=O)(=O)c2ccccc2)c(C)c1` is 5.38%. Take `CC(=O)Nc1ccc(S(=O)(=O)NCC(=O)Nc2cccc(Cl)c2)cc1`: the inhibition came to 52.9%. Same read-out and setting: the figure for `O=C(CNS(=O)(=O)c1ccc(Cl)cc1)Nc1ccc(Cl)cc1` is 34.8%; for `O=C(CNS(=O)(=O)c1ccc(Cl)cc1)Nc1ccccc1` it is 22.8%; for `COc1ccc(S(=O)(=O)NCC(=O)Nc2ccc(C)cc2C)cc1` it is 28.4%. On the same count and under the same terms, the figure for `O=C(CNS(=O)(=O)c1ccccc1[N+](=O)[O-])Nc1cccc(Cl)c1` is 17.5%; for `O=C(CNS(=O)(=O)c1ccc(Cl)cc1)Nc1cccc(Cl)c1` it is 48.6%; for `Cc1ccc(S(=O)(=O)NCC(=O)Nc2ccc(Cl)cc2)cc1` it is 25.3%. With `O=C(CNS(=O)(=O)c1ccccc1[N+](=O)[O-])Nc1ccccc1`, the inhibition came to 14.9%.

For the compound `O=C(CNS(=O)(=O)c1ccccc1)Nc1ccccc1`, the inhibition came out at 8.72%. In the case of `Cc1ccc(NC(=O)CNS(=O)(=O)c2ccc([N+](=O)[O-])cc2)c(C)c1`, the inhibition was 9.49%. The same measure, in the same setting: the figure for `CC(=O)Nc1ccc(S(=O)(=O)NCC(=O)Nc2ccc(Cl)cc2)cc1` is 37.1%.

For orientation: IC50 means the concentration at which inhibition is half-maximal. Usually inhibition stands for the percentage by which the read-out fell short of the control.

The values above are taken from ChEMBL document CHEMBL3792298, “Design, synthesis and in vitro evaluation studies of sulfonyl-amino-acetamides as small molecule BACE-1 inhibitors” (Bioorg Med Chem, 2016).
